Assay outcomes from PubChem.
The list is not random: actives were taken first. Their share in the collection is about 1.8%.
Autophagy mod: alters autophagy in cells. 190,000 tested, 0.98% active. calls only at 10 µM (by protocol). MEF GFP-LC3 puncta imaging; test concentration mostly 10 µM;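 active = percentage of spot-positive cells more than 3 SD above its plate mean, without a fluorescence outlier flag or 80% toxicity; inconclusive = no clear call, values can overlap the other calls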;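 note: spot-positive cell cutoff set from DMSO-treated cells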
TNAP inh noacc: inhibitors of human TNAP without phosphate acceptor. inhibition, % at 20 µM. purified TNAP, CDP-star luminescence, 30 min. 200,000 tested, 0.26% active. P05186;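 active = tissue-nonspecific alkaline phosphatase inhibition above about 50% at 20 µM in the single-dose screen, limit read from the data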;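 note: 0% = DMSO negative control and 100% = EDTA positive control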
Target sequence (P05186 whole entry, looked up): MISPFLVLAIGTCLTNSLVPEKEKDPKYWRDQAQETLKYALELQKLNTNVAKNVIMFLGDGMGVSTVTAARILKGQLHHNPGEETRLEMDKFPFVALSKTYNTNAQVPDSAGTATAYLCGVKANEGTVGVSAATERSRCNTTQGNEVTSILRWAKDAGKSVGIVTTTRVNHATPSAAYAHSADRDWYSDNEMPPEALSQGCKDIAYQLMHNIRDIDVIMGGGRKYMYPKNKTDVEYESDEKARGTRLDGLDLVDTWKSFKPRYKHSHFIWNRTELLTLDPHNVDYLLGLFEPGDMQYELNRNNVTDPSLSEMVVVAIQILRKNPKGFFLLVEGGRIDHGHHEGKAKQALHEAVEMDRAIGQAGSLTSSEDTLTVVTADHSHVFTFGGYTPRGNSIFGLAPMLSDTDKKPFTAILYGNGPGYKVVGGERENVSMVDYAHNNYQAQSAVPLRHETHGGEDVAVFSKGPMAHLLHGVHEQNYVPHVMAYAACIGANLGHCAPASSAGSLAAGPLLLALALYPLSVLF
NCF1 inh: blocks human p47phox regulatory protein of NADPH oxidases | p47phox/p22phox peptide binding, fluorescence polarization, 2 h | P14598 | inhibition, % at 24.7 µM | 220,000 tested, 0.53% active;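 active = inhibition above about 30%, limit read from the data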;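 note: 0% = p47phox with labelled peptide and 100% = labelled peptide alone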
TNAP act hiacc: activators of human TNAP at high phosphate acceptor concentration; 200,000 tested, under 10 active; AID 1136; purified TNAP, CDP-star luminescence, 1 M DEA, 30 min; stronger effect = higher value; 0 = EDTA background, 1 = DMSO-only activity; activation factor at 20 µM;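 active = activation factor at least 2 at 20 µM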
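system = human TNAP | amount = enzyme diluted 1/800 final | reagent = 100 µM CDP-star substrate | signal = luminescent substrate turnover signal | dosing = one dose, 20 µM | benchmarks = EDTA negative control, DMSO positive control | measure = activation factor | timing = 30 min reaction, room temperature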
Insulin prom up: MIN6 insulin promoter up-regulation. MIN6 insulin promoter-GFP reporter, high-content imaging; stronger effect = higher value. z-score at 5 µM. 190,000 tested, 0.3% active. AID 1625;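 active = z-score above 3 at 5 µM with at least 500 cells counted in the well; inconclusive = wells under 500 cells, flagged as cytotoxic or low count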
TNAP inh hiacc: inhibitors of human TNAP at high phosphate acceptor concentration; 200,000 tested, 0.03% active; purified TNAP, CDP-star luminescence, 1 M DEA; inhibition, % at 20 µM; P05186;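 active = over 50% inhibition of tissue-nonspecific alkaline phosphatase at 20 µM in the single-dose screen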;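 note: plate controls were DMSO wells for no effect and EDTA-quenched wells as full inhibition for full effect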
Starred values were filed as active, the others as inactive; i = inactive; ? = inconclusive; . = no result shown; + = active, no number.

SMILES	Autophagy mod	TNAP inh noacc	NCF1 inh	TNAP act hiacc	Insulin prom up	TNAP inh hiacc
CNC(=S)NC1CC2CCCC(C1)N2CC(C)C (stereo not drawn)	i	-8.1	39.8*	1	.	-3.4
CC1=CC(=C2C(=O)NC(=S)NC2=O)C=C(C(F)(F)F)N1Cc1ccccc1	+	1.2	-27.5	0.9	-0.16	6.4
CCc1ccccc1N1C(=O)/C(=C/c2ccc(N3CCN(C)CC3)o2)C(=O)NC1=S	i	51.0*	-248.4	0.6	3.37*	43.9
Cc1nc2ccc(P(=O)(O)O)cc2s1	i	-8.6	-34.5	1.1	0.62	-5.0
CCN1CC2([N+](=O)[O-])CC=C(Cl)C([N+](=O)[O-])(C1)C2 (stereo not drawn)	i	-8.9	-17.7	1	-0.31	-4.2
CN(C)C(=S)SSC(=S)N(C)C	+	-16.2	-1.3	1	?	-2.7
CC1=CC(=C2C(=O)NC(=O)NC2=O)C=C(C(F)(F)F)N1Cc1ccccc1	i	-7.9	4.0	1	-0.85	-4.4
COc1ccc2c(c1)NP(=S)(Oc1ccccc1)N2 (stereo not drawn)	.	.	4.1	.	0.69	.
Cc1ccccc1N1C(=O)NC(=O)/C(=C/c2ccc(N3CCOCC3)o2)C1=O	.	.	-87.7	.	0.21	.
Cc1cccc(N2C(=O)/C(=C/c3ccc(N4CCN(C)CC4)o3)C(=O)NC2=S)c1C	i	51.4*	-227.2	0.7	2.55	32.2
CCCN1C2CCCC1CC(NC(C)=O)C2 (stereo not drawn)	i	-12.0	2.8	1.1	-0.36	-6.0
